Assay outcomes (PubChem)
An excerpt weighted towards active compounds, which were near 1.3% of everything screened.
PP5 primary: PP5 (human) phosphatase inhibition | P53041 | purified PP5c, OMFP substrate fluorescence | inhibition, % at 6.7 µM | 0.18% of 320,000 active;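 active = inhibition above the campaign's mean inhibition across all tested compounds plus 3 SD, cut at about 9.5% in these data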
Target sequence (P53041 whole entry, looked up): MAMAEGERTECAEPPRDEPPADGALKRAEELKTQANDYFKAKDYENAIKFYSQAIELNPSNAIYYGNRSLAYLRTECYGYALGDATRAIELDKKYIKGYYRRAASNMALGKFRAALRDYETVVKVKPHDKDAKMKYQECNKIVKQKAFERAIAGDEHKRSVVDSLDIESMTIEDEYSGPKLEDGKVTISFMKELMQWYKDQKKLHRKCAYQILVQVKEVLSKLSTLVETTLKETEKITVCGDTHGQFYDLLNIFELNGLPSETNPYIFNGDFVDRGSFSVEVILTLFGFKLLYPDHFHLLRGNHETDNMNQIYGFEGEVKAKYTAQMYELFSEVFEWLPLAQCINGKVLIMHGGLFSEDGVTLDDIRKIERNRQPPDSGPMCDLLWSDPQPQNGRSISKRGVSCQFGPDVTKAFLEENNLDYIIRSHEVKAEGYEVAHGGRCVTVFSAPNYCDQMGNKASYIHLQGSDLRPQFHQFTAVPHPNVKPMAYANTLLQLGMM
NR2E3 ag-1: NR2E3 (human) agonism; Q9Y5X4; GST-NR2E3/biotin-RetCOR TR-FRET, 1536-well; inhibition of corepressor binding, % at 4.78 µM; 0.12% of 320,000 active; AID 2300;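 active = percent inhibition above the cutoff of mean plus 3 SD of all tested compounds, set per screening campaign, cut at about 20% in these data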
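Format: 1536-well format; test system: GST-NR2E3 and biotin-RetCOR proteins; read-out basis: percent inhibition of TR-FRET ratio; timing: 5 h incubation at 4 °C; detection: time-resolved FRET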
NR2E3 ag-2: agonists of human NR2E3 nuclear receptor. 0.35% of 360,000 active. Q9Y5X4. inhibition of corepressor binding, % at 3.98 µM. CHO-S Gal4-NCOR/VP16-NR2E3 two-hybrid, luciferase;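 active = inhibition above the mean of all tested compounds plus 3 SD, cut at about 70% in these data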;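 note: higher means lower luciferase signal from less NR2E3 corepressor binding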
PP1 counter: counter-screen for PP5 inhibitors: inhibitors of human PP1-alpha; P62136; inhibition, % at 6.7 µM; 0.9% of 320,000 active; purified PP1alpha, OMFP fluorescence; AID 2235;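 active = inhibition above the mean inhibition of all tested compounds plus 3 SD, computed separately for each screening campaign, cut at about 15% in these data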
NR2E3 ag confirm: NR2E3 (human) agonism, confirmation; cell-free NR2E3 corepressor release, TR-FRET, 5 h; 39% of 360 active; shares compounds with NR2E3 ag-1; activation (reported as inhibition), % at 3.98 µM; in the data active = activation above about 20%
PPARg-NCOR2 ag: releases PPARgamma from NCOR2 in NR2E3 counter-screen; AID 504787; TR-FRET PPARg-NCOR2 coregulator interaction, biochemical; inhibition, % at 3.98 µM; shares compounds with NR2E3 ag-1; 45% of 360 active; in the data active = inhibition above about 20%
A number is an active result; i = inactive; nt = not tested or not shown.

SMILES | PP5 primary | NR2E3 ag-1 | NR2E3 ag-2 | PP1 counter | NR2E3 ag confirm | PPARg-NCOR2 ag
CCc1c(C(=O)O)[nH]c2ccc(Br)cc12 | i | 43 | i | i | 41 | 30
CC1=CC(C)(C)NC(=S)N1c1cccc2cc(S(=O)(=O)O)ccc12 | i | i | i | i | nt | nt
C=C(C1=CCN(S(=O)(=O)C(C)(C)C)[C@@H]1CCO)c1ccccc1 | nt | nt | i | nt | nt | nt
O=c1[nH]cnc2c1ncn2[C@@H]1O[C@H](CO)[C@@H](O)[C@H]1O | i | i | i | i | nt | nt
Cc1nn(-c2ccccc2)c(Cl)c1/C=C1\SC(=S)NC1=O | i | i | i | i | nt | nt
NC(=O)c1cc[n+](CC2=C(C(=O)O)N3C(=O)[C@@H](NC(=O)C(c4ccccc4)S(=O)(=O)[O-])[C@H]3SC2)cc1 (some centres undefined) | i | 23 | i | i | i | i
CC1(C)Cc2c(C#N)c(N)n(-c3ccccc3)c(=S)c2CO1 | i | i | i | i | nt | nt
CC1C(=O)Nc2ccc(S(=O)(=O)N3CCN(c4cccc(C(F)(F)F)c4)CC3)cc2NC1=O (centres undefined) | i | i | i | i | nt | nt
CCCOc1ccc(/C(O)=C2/C(=O)C(=O)N(CCOC)C2c2cccnc2)cc1 (centres undefined) | i | i | nt | i | nt | nt
Cc1cc(C(=O)COC(=O)c2ccc(O)cc2O)c(C)n1-c1ccccc1 | i | i | i | i | nt | nt
COC(=O)c1ccc(Cn2c(C)c(C(=O)NCc3cccs3)sc2=O)o1 | nt | nt | i | nt | nt | nt
CCOC(=O)Cc1csc(-n2sc3ccccc3c2=O)n1 | i | 32 | i | i | i | 22
C=CCSc1nc(-c2ccccc2)c(C#N)c(=O)[nH]1 | i | 22 | i | i | i | 41
Cc1[nH]c(C)c(S(=O)(=O)N2CCN(c3ccccc3)CC2)c1C(=O)N1CCCCC1 | i | i | i | i | nt | nt
O=C(C1=C(O)C(=O)N(CCCn2ccnc2)C1c1cccc(Br)c1)c1ccco1 (centres undefined) | i | 34 | i | 47 | i | i
CN(C)CCCN1C(=O)C(O)=C(C(=O)c2cc3ccccc3o2)C1c1ccccc1 (centres undefined) | i | 30 | i | i | 27 | 28
Cc1cc(-c2ccc(Cl)cc2)c(C#N)c(N)n1 | i | 39 | i | i | 26 | 26
CC(C)[C@H](NC(=O)c1c(F)cccc1F)C(=O)OCC(=O)NNC(=O)c1ccccc1 | nt | nt | i | nt | nt | nt
CCC(C)NC(=O)CCc1nnc2ccc(N3CCC(C)CC3)nn12 (centres undefined) | i | i | i | i | nt | nt
O=C(Nc1nc(-c2ccc(Cl)s2)cs1)c1ccco1 | i | i | i | i | nt | nt
CCOc1ccccc1NC(=O)CSc1nc(N)c(C#N)cc1C#N | i | 43 | i | i | 33 | 54
O=C(Nc1nc(-c2cccs2)c(C(=O)C(F)(F)F)s1)c1ccco1 | i | 30 | i | i | 34 | 32
Cc1ccc(C)c(C(O)c2ncc(-c3ccc(F)cc3)[nH]2)c1 (centres undefined) | nt | nt | i | nt | nt | nt
COc1ccc(C(=O)NNC(=O)C(Cc2ccc(O)cc2)NC(=O)c2ccccc2NC(=O)c2ccc(OC)cc2)cc1 (centres undefined) | i | 40 | i | i | 22 | i
Cc1nc2ccc(S(=O)(=O)Nc3ccc(-c4nc5cccnc5s4)cc3)cc2s1 | i | i | i | i | nt | nt
SMILES | PP5 primary | NR2E3 ag-1 | NR2E3 ag-2 | PP1 counter | NR2E3 ag confirm | PPARg-NCOR2 ag
COC(=O)Sc1nnc(-c2ccc(Br)cc2)o1 | i | 27 | nt | i | 22 | 35
N#Cc1c(-c2ccccc2)nc(SCC(=O)N(c2ccccc2)c2ccccc2)[nH]c1=O | i | i | i | i | nt | nt
O=C(NCc1cccs1)C(=O)c1cn(CC(=O)N2CCCC2)c2ccccc12 | i | i | i | i | nt | nt
CCCCCCC1CC(=CN(C)C)C(=O)O1 (centres undefined) | nt | nt | i | nt | nt | nt
CNC(=O)C[C@@H]1C(=O)N(c2ccc(Br)cc2)CC1(C)C | nt | nt | i | nt | nt | nt
N#Cc1c(-c2ccco2)nc(SCc2ccc(F)cc2)[nH]c1=O | i | 40 | i | i | i | 59
N#Cc1ccc(Cl)cc1NC(=O)COC(=O)c1ccc2c(c1)OCCO2 | i | 36 | i | i | 39 | 41
S=c1[nH]nc(-c2cc(-c3ccccc3)n[nH]2)n1/N=C/c1ccccc1 | i | i | i | i | nt | nt
Cc1ccc(CNC(=O)c2cc3c(s2)CN(Cc2ccccc2)C3)cc1 | i | 21 | i | i | i | i
CN(CC(=O)Nc1ccc(F)cc1)C(=O)CN1C(=O)NC(CCc2ccccc2)C1=O (centres undefined) | nt | nt | i | nt | nt | nt
O=C(C1=C(O)C(=O)N(CCN2CCOCC2)C1c1cccs1)c1cc2ccccc2o1 (centres undefined) | i | 30 | i | i | 31 | 34
O=C(O)CCc1ccc(-c2ccc(Br)cc2)o1 | i | 35 | i | i | 36 | 32
COc1ccc(-c2c(C)sc(NC(=O)c3ccnn3C)c2C#N)cc1 | i | 30 | i | i | i | 21
Cc1ccc(-c2nc(CS(=O)(=O)CC(=O)Nc3cc(F)ccc3F)c(C)o2)cc1 | i | i | i | i | nt | nt
Cc1ccc(O)c(C2=Nc3ccccc3N=C(c3ccco3)C2)c1 | i | 30 | i | i | i | i
O=C(C1=C(O)C(=O)N(CCN2CCOCC2)C1c1cccnc1)c1cc2ccccc2o1 (centres undefined) | i | 32 | i | i | i | i
CC(C)c1nc2sc3c(=O)[nH]c(=S)[nH]c3c2c2c1CCCC2 | i | 24 | i | i | 45 | 44
CC(=O)Oc1cccc(Nc2ncnc3ccccc23)c1 | i | i | i | i | nt | nt
Cc1nc(Cc2nnc(SCC(=O)N3c4ccccc4NC(=O)C3(C)C)o2)cs1 | nt | nt | i | nt | nt | nt
Cc1[nH]c2c(ccc3cccnc32)c1C | i | i | i | i | nt | nt
N#CC1=C(N)SC(N)=C(C#N)C1c1c(Cl)cccc1Cl | i | 40 | i | i | i | 26
O=C(C1=C(O)C(=O)N(CCCn2ccnc2)C1c1ccccc1)c1ccco1 (centres undefined) | i | 32 | i | i | i | i
COc1ccccc1NC(=O)N1CCC(NC(=O)C2CCCCC2)CC1 | i | 32 | i | i | i | i
Cc1ccc(C2C(C(=O)c3cc4ccccc4o3)=C(O)C(=O)N2CCN2CCOCC2)cc1 (centres undefined) | i | 20 | i | i | 25 | 25
